# An excerpt weighted towards active compounds, which were near 3% of everything screened.
# HTR1E agonist = activates the human 5-HT1E serotonin receptor; CHO 5-HT1E Ga15 NFAT-bla reporter, FRET; 0% DMSO wells, 100% control agonist wells; 65,000 compounds, 0.69% hits; activation, % at 6 µM; AID 574;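 active = activation above a set limit, the screen-wide mean activation plus 3 SD, cut at about 8.5% in these data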;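 note: 100% = positive control agonist at 1 µM giving full maximal response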
# 5HT1a ag = 5-HT1a (human) receptor agonism | P08908 | CHO 5-HT1a Ga15 NFAT-bla reporter, FRET ratio; 0% basal, 100% maximal reference agonist | activation, % at 10 µM | 65,000 compounds, 0.56% hits;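 active = activation above the screen-wide mean activation plus 3 SD, cut at about 19% in these data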;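 note: 0% = DMSO wells and 100% = 5-CT at EC100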
# 5-HT1A blocker = antagonists of human 5-HT1a serotonin receptor | P08908 | CHO 5-HT1a Ga15 NFAT-bla reporter, antagonist mode | inhibition, % at 10 µM | 62,000 compounds, 0.68% hits | AID 612;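 active = inhibition above the mean of all tested compounds plus 3 SD, cut at about 43% in these data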;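 note: receptor stimulated by 5-CT agonist at 100 nM near EC80; beta-lactamase reporter measured by ratiometric fluorescence of a cleavable substrate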
# S1P1 ag pot = activates or potentiates agonism at human S1P1 receptor; S1P1 CRE-bla cells, forskolin, beta-lactamase FRET, potentiator mode; S1P1 agonist co-added at EC20, 2 nM; 100% = saturating reference agonist, 0% = basal; activation, % at 9.5 µM; P21453; 56,000 compounds, 0.57% hits; AID 449;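 active = activation above a cutoff set at the mean activation of all tested compounds plus 3 SD, cut at about 54% in these data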;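 note: forskolin at 4 µM as EC80 and the EC20 agonist is SEW2871; 100% = SEW2871 at its EC100 plus forskolin at EC80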
# Target sequence (P21453 whole entry, looked up): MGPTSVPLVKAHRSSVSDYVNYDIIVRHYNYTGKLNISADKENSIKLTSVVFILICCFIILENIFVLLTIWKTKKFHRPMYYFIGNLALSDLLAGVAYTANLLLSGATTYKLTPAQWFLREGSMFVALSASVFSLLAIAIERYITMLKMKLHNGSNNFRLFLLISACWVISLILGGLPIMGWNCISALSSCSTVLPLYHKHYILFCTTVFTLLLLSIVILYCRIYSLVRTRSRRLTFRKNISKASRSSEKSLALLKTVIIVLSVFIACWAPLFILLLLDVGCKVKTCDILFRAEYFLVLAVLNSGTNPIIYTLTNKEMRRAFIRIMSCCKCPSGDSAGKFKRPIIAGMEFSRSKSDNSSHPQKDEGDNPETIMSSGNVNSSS
# S1P3 agonist = activates the human S1P3 receptor | S1P3 NFAT-BLA reporter cells, agonism, FRET ratio; relative to 1 µM S1P, basal subtracted | activation, % at 4.5 µM | AID 373 | 60,000 compounds, 0.1% hits | Q99500;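 active = activation above the screen-wide mean plus 3 SD, cut at about 4.5% in these data, passing the limit was not always enough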
#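 Material: Human S1P3 NFAT-BLA reporter CHO cells | Incubation: Overnight plating, 4 h compound 37 °C, 2 h substrate RT | Signal: FRET β-lactamase substrate fluorescence, excitation 405 nm, 460/535 nm emission ratio, background-subtracted | Compound: 4.5 µM final, single dose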
# HTR1E antagonist = 5-HT1E (human) receptor antagonism; P28566; CHO 5-HT1E Ga15 NFAT-bla reporter, FRET, antagonist; inhibition, % at 6 µM; 65,000 compounds, 0.99% hits; AID 571;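 active = inhibition above a set limit, the mean inhibition across every tested compound plus 3 SD, cut at about 29% in these data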;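 note: signal is the 460 over 535 nm emission ratio of beta-lactamase substrate; 0% = agonist plus DMSO wells and 100% = wells without agonist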
# An asterisk follows results filed as active; . = not tested or not shown.
SMILES,HTR1E agonist,5HT1a ag,5-HT1A blocker,S1P1 ag pot,S1P3 agonist,HTR1E antagonist
N#Cc1sc2nc3c(c(-c4ccco4)c2c1N)CCCC3,1.4,-2.4,-19.6,-71.3,-0.9,30.7*
Cc1c(/C=N/n2cnnc2)c2ccccc2n1CCOc1ccc(Cl)cc1,0.8,3.0,-7.0,.,.,33.0*
CCc1c(C)nc2ncnn2c1NCCc1ccc(OC)cc1,-0.4,0.1,8.9,54.9*,-1.3,19.7
O=C1c2ccccc2C(O)N1Cc1ccco1 (configuration not stated),0.4,0.2,3.7,20.4,22.8,19.4
Fc1cccc(-c2cc3nc4c(c(N5CCC6(CC5)OCCO6)n3n2)CCCC4)c1,-1.2,-0.9,-2.9,.,.,17.4
COc1ccc(-c2ccc(SCC(=O)N3CCOCC3)nn2)cc1OC,0.3,2.5,-4.8,-12.4,0.6,9.5
Cc1cccc(N2CCN(C(=O)c3ccc(Cl)c(S(=O)(=O)NCc4ccco4)c3)CC2)c1C,15.5*,3.8,6.6,-5.6,-1.6,8.2
c1cncc(-c2nc(N3CCCCCC3)c3ccccc3n2)c1,0.1,3.2,6.5,-6.6,-1.4,10.8
O=C(O)c1ccc(Cl)c(S(=O)(=O)NCc2ccco2)c1,0.5,-3.4,3.6,-5.2,-1.1,-2.1
CC(C)NC(=O)c1ccccc1NC(=O)CCS(=O)(=O)Cc1ccccc1,-0.6,1.1,-13.3,9.1,-0.5,-3.7
COc1ccccc1N1CCN(CC(=O)c2ccc3ccn(C(C)=O)c3c2)CC1,29.9*,7.8,14.6,16.4,-0.8,8.2
CCC(CC)c1nc2cc(OC)c(OC)cc2c(=O)o1,35.0*,-1.1,.,3.8,-1.5,-1.7
COc1ccc(C)cc1NC(=O)C1CCCN(S(=O)(=O)c2c(C)noc2/C=C/N(C)C)C1 (configuration not stated),0.2,-1.1,0.7,-21.0,-0.1,-0.9
COc1ccc2nc(SCc3nc(N)nc(Nc4ccccc4)n3)[nH]c2c1,1.5,4.6,5.5,-68.7,0.6,39.7*
CCn1c(N2CCN(CC(=O)Nc3cccc(C)c3C)CC2)nc2ccccc21,2.7,-0.8,-2.5,2.6,-0.2,-9.3
Cc1oc(-c2cccs2)nc1CS(=O)CC(=O)NC1CCCCCC1 (configuration not stated),0.5,-2.3,8.5,9.6,-0.9,0.4
COCCCNC(=O)CS(=O)Cc1nc(-c2cccc(OC)c2)oc1C (configuration not stated),8.9*,-1.3,11.5,0.3,-0.6,-5.9
COc1ccc(N2CC(C)Cn3c2nc2c3c(=O)n(CCc3ccccc3)c(=O)n2C)cc1 (configuration not stated),12.3*,2.0,-4.1,-3.8,-1.0,12.6
COC(=O)c1ccc2[nH]c(C)c(CN3CCCC3)c(=O)c2c1,-0.2,-1.1,2.1,.,.,6.2
Cc1c(C(=O)N2CCOCC2)[nH]c2c1C(=O)CC(c1ccccc1Cl)C2 (configuration not stated),40.0*,-0.6,19.7,-17.9,-1.7,9.9
O=C(Nc1ccccc1)N1CC=C(c2ccccc2)CC1,-0.1,-1.9,13.3,.,0.6,-0.1
Cc1ccc(-c2nnc(SCc3ccccc3F)o2)cc1,-0.7,0.3,3.6,92.6*,-0.1,-1.0
CCn1c(SCc2ccc(C(=O)OC)o2)nc2sc3c(c2c1=O)CCCC3,9.3*,-1.8,6.5,-17.1,0.2,-10.7
CCn1cc(-c2cc(C(F)(F)F)n3nc(C(=O)O)cc3n2)c(C)n1,0.4,-1.5,-9.2,-8.9,-0.2,-6.3
CCc1oc2ccccc2c1C(=O)c1cc(Br)c(O)c(Br)c1,-0.8,-1.5,.,67.7*,-1.9,-1.9
SMILES,HTR1E agonist,5HT1a ag,5-HT1A blocker,S1P1 ag pot,S1P3 agonist,HTR1E antagonist
c1cncc(CNc2c3c(nc4nnnn24)CCCC3)c1,-0.4,-1.1,9.1,.,.,-1.1
Cc1cc2nc(-c3ccc(NC(=O)C(C)C)cc3)oc2cc1C,0.3,-0.7,7.1,108.3*,-2.2,-11.8
COC(=O)Nc1nc2ccc(C(=O)c3ccccc3)cc2[nH]1,1.4,-1.7,.,12.7,-5.5,74.6*
CCC(c1nnnn1Cc1ccc(F)cc1)N1CCN(C2CCCCC2)CC1 (configuration not stated),1.1,-2.4,46.8*,-30.6,-1.0,-2.3
Cc1ccc(OCc2nn3c(-c4n[nH]c5c4CCC5)nnc3s2)cc1,0.1,1.2,-16.8,-38.4,-0.8,0.1
C=CCc1cccc2cc(C(=O)N(CC)CC)c(=O)oc12,-0.5,0.9,-7.3,-16.2,-1.4,-1.6
COc1cccc(OCC(O)CN2CCOCC2)c1 (configuration not stated),0.6,0.0,-11.5,-23.3,0.2,-12.3
COc1ccc(NC(=O)Cc2nnc(SCC(=O)Nc3cc(C)ccc3OC)n2C)cc1,0.7,-0.4,2.2,5.4,-0.4,-1.5
CCN(C(=O)c1c(OC)cccc1OC)c1nnc(-c2cccnc2)s1,0.0,0.3,-3.2,-3.9,1.1,-3.0
CC(=O)N1CCCc2cc(S(=O)(=O)NC(C(=O)NC(C)c3ccccc3)C(C)C)ccc21 (configuration not stated),0.6,-3.5,-13.2,4.2,-1.5,0.6
COc1ccc(NC(=O)CSc2nccn2-c2ccccc2)c(OC)c1,21.9*,-4.2,9.9,-2.7,-1.1,21.7
O=C(CCN1CCN(c2ccccc2F)CC1)Nc1ccc2c(c1)OCO2,-0.5,8.3,83.7*,-5.1,-0.1,0.4
Cc1ccc(CNC(=O)C2c3ccccc3C(=O)N3CCc4ccccc4C23)o1 (configuration not stated),-0.6,-3.0,21.4,24.1,-0.2,7.5
O=C(CCn1c(=O)oc2ccccc21)NCCN1CCOCC1,0.2,-0.8,-4.4,-12.7,0.2,2.9
COc1cccc(N2CCN(c3ncnc4c3[nH]c3ccc(F)cc34)CC2C)c1 (configuration not stated),-1.5,-1.9,.,115.2*,-8.3,104.2*
Cc1cc(C#N)c(C)n1-c1cc(C(F)(F)F)ccc1N1CCOCC1,-0.7,3.3,42.8*,0.5,0.6,11.7
O=C(COc1ccccc1Cl)NCc1ccncc1,0.3,-1.8,-14.1,-4.9,-1.4,-15.9
O=C(O)c1ccc(OCC(O)Cn2cnc3ccccc32)cc1 (configuration not stated),9.3*,0.3,2.8,-3.4,-0.4,-10.6
CCOC(=O)C1CCN(C(=O)c2cc3c(-c4ccc(OC)c(OC)c4)nn(C)c3s2)CC1,0.3,-1.3,4.3,-56.5,0.0,35.5*
